Data set [1] concerns the target 5-hydroxytryptamine receptor 2A (Homo sapiens, UniProt P28223). Nature of the data set: Ability to displace [3H]ketanserin binding to human 5-hydroxytryptamine 2A receptor stably expressed in CHO cells. Type of data set: cell-based. In short, it runs like this:
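Membranes from CHO cells stably expressing human 5-HT2A, homogenized in 50 mM Tris-HCl pH 7.5, at 2 mg wet weight/mL. Ki from nonlinear least-squares regression, geometric mean of at least three determinations.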

In data set [2] the target is T1, 5-hydroxytryptamine receptor 2C (Homo sapiens, UniProt P28335).
T1 sequence (P28335 whole entry): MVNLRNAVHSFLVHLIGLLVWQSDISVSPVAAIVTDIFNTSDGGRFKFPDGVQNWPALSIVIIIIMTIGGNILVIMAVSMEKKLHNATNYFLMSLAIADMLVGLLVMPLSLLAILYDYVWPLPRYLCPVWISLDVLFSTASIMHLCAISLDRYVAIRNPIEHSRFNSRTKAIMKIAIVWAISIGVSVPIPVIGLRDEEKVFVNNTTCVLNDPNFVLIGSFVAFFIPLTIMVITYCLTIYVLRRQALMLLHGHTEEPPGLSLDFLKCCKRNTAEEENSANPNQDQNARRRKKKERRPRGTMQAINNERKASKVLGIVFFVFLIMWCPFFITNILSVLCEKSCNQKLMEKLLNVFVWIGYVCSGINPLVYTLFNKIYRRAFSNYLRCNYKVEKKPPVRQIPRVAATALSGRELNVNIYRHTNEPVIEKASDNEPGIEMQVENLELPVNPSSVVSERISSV
Description: Ability to displace [3H]mesulergine binding to human 5-hydroxytryptamine 2C receptor stably expressed in CHO cells. It counts as cell-based.

Data set [3] can be described thus: Bioavailability in dog (dose 0.5-2 mg/kg i.v. and p.o.). The note with it: in vivo, po. It counts as ADME, organism-based, Canis lupus familiaris. In short, it runs like this:
(§1)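 Female Beagle dogs (10-12 kg), three per route; i.v. cephalic-vein bolus (1 mL/kg PEG 300/water) and oral gavage (5 mL/kg of 0.5% methocel A4C suspension), 0.5-2 mg/kg. Serial blood to 24 h; plasma extracted with ethyl acetate, LC-MS. Model-independent bioavailability and terminal half-life after i.v. dosing.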

The nature of data set [4]: Bioavailability in rat (dose 0.5-2 mg/kg i.v. and p.o.). It counts as ADME, organism-based. Conditions: in vivo, po. In short, it runs like this: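 Male Sprague-Dawley rats (~300 g), jugular-cannulated, three per route. Dosing by i.v. tail-vein bolus and oral gavage, each in a suitable vehicle. Serial jugular blood samples taken; plasma extracted with ethyl acetate against an internal standard. Analysis by LC-MS with single ion recording. F from model-independent parameters.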

Data set [5] can be described thus: Terminal half-life following iv dosing in dog. Type of data set: ADME, organism-based, Canis lupus familiaris. Conditions: in vivo. Summed up: as §1
Data set [6] can be described thus: Terminal half-life following iv dosing in rat. It counts as ADME, organism-based. The note with it: in vivo.
Data set [7] has as its target T2, Adrenergic receptor alpha-1 (Rattus norvegicus, UniProt P15823+P23944+P43140).
T2 sequence (P15823 whole entry): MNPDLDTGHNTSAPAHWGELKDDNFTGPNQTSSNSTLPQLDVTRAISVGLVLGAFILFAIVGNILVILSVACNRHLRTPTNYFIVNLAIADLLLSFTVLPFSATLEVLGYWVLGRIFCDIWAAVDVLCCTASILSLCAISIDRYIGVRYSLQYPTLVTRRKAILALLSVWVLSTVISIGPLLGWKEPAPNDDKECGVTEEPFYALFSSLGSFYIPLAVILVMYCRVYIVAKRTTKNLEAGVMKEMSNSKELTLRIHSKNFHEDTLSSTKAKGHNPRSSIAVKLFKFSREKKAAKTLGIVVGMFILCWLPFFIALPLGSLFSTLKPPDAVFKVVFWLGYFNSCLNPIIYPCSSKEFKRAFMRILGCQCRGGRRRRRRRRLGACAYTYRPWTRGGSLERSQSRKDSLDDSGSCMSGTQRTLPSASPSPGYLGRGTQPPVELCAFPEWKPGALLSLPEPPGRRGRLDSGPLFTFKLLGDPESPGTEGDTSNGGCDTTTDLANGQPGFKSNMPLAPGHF
T2 sequence (P23944 whole entry): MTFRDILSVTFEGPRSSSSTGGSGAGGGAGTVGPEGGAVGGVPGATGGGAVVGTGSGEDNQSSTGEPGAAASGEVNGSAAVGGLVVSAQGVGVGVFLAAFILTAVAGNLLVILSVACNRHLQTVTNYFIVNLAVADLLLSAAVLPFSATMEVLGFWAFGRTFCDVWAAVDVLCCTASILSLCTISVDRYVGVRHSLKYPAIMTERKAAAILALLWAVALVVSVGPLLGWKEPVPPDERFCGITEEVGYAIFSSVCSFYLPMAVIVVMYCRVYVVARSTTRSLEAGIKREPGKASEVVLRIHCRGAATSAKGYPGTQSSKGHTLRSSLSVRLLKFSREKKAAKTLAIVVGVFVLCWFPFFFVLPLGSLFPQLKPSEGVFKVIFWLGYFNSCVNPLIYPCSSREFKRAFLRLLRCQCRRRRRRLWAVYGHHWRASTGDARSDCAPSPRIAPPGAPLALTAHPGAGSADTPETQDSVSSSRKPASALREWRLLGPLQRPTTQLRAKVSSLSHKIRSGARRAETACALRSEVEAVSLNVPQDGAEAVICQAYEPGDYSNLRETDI
T2 sequence (P43140 whole entry): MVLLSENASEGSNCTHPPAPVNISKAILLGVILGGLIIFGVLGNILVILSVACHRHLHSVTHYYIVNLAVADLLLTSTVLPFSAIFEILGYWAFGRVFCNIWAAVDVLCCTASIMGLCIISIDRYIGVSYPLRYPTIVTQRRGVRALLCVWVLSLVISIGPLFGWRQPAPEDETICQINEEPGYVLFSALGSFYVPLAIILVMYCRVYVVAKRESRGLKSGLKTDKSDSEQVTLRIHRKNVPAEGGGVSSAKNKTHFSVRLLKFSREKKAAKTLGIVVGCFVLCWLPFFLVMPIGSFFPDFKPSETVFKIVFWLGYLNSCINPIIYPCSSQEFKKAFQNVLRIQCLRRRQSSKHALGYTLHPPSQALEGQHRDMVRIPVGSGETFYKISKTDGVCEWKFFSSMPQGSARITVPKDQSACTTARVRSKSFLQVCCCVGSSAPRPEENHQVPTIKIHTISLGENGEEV
Description: Ability to displace [3H]-prazosin binding to rat cortical membranes expressing Alpha-1 adrenergic receptors.

The target of the next data set is D(2) dopamine receptor (Homo sapiens, UniProt P14416). Description: Ability to displace [3H]spiperone binding to CHO cells stably expressing dopamine receptor D2. Type of data set: cell-based.
D(2) dopamine receptor, sequence (P14416 whole entry): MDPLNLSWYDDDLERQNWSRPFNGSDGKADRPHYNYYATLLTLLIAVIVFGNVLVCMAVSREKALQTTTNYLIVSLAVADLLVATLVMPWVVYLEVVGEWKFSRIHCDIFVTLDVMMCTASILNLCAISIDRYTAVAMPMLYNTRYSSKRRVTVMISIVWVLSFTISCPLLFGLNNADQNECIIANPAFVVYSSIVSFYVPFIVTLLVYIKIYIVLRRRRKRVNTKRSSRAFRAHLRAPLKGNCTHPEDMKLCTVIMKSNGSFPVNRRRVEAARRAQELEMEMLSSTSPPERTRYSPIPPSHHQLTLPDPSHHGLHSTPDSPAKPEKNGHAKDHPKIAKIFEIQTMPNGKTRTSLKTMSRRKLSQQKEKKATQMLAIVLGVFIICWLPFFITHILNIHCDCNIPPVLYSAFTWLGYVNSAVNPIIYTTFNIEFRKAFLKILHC
The nature of data set [8]: Area under the concentration-time curve for 0-4 hr after 2 mg/kg po in rat. Type of data set: ADME, organism-based. Further details: time < 4 hr, dose 2 mg/kg, route oral. The note with it: in vivo. Summed up: (§2)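 Male Sprague-Dawley rats (~300 g) gavaged at 2 mg/kg (5 mL/kg of 0.5% methocel A4C suspension), five rats; one rat culled per time point up to 4 h for blood. Samples get internal standard and are extracted into ethyl acetate, then LC-MS single ion recording.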

The nature of data set [9]: Maximum blood concentration after oral dosing at 2 mg/kg in rat. It counts as ADME, organism-based. Further details: dose 2 mg/kg, route oral. In short, it runs like this:
as §2

Data set [10] has as its target Voltage-gated inwardly rectifying potassium channel KCNH2 (Homo sapiens, UniProt Q12809). Description: Displacement of [3H]dofetilide from HEK cells expressing hERG voltage dependent IKr potassium channel Kv11.1.
The nature of data set [11]: Terminal half-life following iv dosing in dog, measured over 48 hr. Type of data set: ADME, organism-based, Canis lupus familiaris. The note with it: in vivo.
Data set [12] in a line: Terminal half-life following iv dosing in rat, measured over 48 hr. It counts as ADME, organism-based. Conditions: in vivo.

5-hydroxytryptamine receptor 2A, sequence (P28223 whole entry): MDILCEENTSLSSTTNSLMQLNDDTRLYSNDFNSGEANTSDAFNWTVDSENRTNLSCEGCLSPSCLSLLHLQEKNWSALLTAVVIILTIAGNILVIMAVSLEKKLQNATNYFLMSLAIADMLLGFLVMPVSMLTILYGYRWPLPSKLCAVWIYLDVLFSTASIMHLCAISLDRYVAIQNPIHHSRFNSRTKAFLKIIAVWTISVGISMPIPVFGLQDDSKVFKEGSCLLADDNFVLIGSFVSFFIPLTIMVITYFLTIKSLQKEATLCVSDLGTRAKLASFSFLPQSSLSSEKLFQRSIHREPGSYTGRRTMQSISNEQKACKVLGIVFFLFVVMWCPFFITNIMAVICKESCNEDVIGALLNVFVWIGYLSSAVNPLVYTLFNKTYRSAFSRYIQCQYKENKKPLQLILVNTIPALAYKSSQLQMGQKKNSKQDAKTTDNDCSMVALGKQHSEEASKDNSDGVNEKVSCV
Voltage-gated inwardly rectifying potassium channel KCNH2, sequence (Q12809 whole entry): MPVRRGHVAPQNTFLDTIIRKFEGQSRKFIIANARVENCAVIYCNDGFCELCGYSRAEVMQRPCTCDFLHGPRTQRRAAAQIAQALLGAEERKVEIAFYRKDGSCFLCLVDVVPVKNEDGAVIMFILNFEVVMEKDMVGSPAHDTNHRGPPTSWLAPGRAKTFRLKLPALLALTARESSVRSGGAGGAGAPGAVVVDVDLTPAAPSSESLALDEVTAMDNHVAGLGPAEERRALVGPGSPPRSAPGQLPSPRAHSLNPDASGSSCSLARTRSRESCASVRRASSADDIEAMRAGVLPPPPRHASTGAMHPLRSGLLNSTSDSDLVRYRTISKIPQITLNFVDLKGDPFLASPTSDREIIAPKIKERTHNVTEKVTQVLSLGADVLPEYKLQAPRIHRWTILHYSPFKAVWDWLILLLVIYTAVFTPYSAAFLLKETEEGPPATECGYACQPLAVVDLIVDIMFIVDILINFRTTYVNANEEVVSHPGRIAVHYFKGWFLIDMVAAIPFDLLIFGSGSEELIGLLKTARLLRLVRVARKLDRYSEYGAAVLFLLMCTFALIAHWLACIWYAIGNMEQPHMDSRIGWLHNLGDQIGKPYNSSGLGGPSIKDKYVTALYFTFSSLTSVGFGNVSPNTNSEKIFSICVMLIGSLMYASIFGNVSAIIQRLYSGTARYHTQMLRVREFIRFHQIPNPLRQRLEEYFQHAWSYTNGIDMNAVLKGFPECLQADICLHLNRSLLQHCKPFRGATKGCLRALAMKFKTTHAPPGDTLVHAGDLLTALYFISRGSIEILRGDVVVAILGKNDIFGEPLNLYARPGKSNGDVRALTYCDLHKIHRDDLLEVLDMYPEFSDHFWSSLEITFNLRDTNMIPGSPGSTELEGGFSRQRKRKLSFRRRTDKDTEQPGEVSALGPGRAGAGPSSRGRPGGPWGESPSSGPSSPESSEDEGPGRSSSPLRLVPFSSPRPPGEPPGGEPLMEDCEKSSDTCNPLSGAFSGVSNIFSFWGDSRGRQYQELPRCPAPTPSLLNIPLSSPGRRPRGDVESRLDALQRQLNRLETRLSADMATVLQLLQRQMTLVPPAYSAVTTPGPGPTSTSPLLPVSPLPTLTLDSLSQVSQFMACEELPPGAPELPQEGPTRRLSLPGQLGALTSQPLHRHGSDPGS

Turning to `F[C@@H]1CCNC[C@H]1c1c(-c2ccccc2)[nH]c2ccccc12`, the Ki in data set [1] is 0.43 nM; in [2] it was 19 nM; in data set [7] it was 25 nM; on D(2) dopamine receptor, more than 1700 nM. Besides, the bioavailability in [3] amounted to 37%; in data set [4], 18%. Also, the values for the half-life in data set [5] and in data set [6] were 7.4 h and 1.4 h, respectively.

Take `c1ccc(CCN2[C@@H]3CC[C@H]2CC(c2c(-c4ccccc4)[nH]c4ccccc24)C3)cc1` (stereo not given in full): the Ki in data set [1] stood at 1.2 nM; in data set [2] it was 400 nM; in data set [7], 250 nM; on D(2) dopamine receptor it was 1000 nM; in data set [10] it was 18 nM. This compound also gave an AUC(0-t) at 4 h in data set [8] of 126 ng·h/mL. In [4], this compound displayed a bioavailability of 18%. Besides, in data set [6], the half-life was 2.3 h. For the same compound, the Cmax in data set [9] turned out to be 210 ng/mL.

Regarding `Fc1ccc2c([C@@H]3CNCC[C@H]3F)c(-c3ccccc3)[nH]c2c1`, the half-life in [11] was 6.4 h; in data set [12], 12 h.

Consider `c1ccc(CCN2CCC(c3c(-c4ccccc4)[nH]c4ccccc34)CC2)cc1`, for which the Ki in data set [1] was determined as 0.48 nM; in data set [7], 25 nM; on D(2) dopamine receptor, 350 nM. For the same compound, the bioavailability in data set [3] was 4%. Moreover, the half-life is 9.8 h in [5] and 5.3 h in data set [6].

(Values after ChEMBL document CHEMBL1134475, “3-(4-Fluoropiperidin-3-yl)-2-phenylindoles as high affinity, selective, and orally bioavailable h5-HT(2A) receptor antagonists” (J Med Chem, 2001).)
